Publication PMC3375358 (Journal of Medicinal Chemistry, 2012)

How the values were obtained:
KIX-KID interaction = KIX-KID interaction (Homo sapiens, UniProt Q92793); test: in vitro renilla luciferase complementation assay for KIX-KID interaction; assay type: biochemical
Procedure, shortened: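 KIX-KID binding was measured in vitro by renilla luciferase complementation, with test compounds up to 50 μM. IC50 values are given as mean ± SD from at least two independent experiments. The value is listed as >50 if IC50 was not reached at the top concentration.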

[1] = test system: CREB-mediated gene transcription; test: CREB reporter assay in HEK 293T cells; assay type: cell-based
Procedure, shortened: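 Inhibition of CREB-dependent reporter transcription by test compounds was measured in HEK 293T cells, with a top concentration of 50 μM. IC50 values are given as mean ± SD from at least two independent experiments. Where IC50 was not reached at the highest concentration, the value is recorded as >50.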

KIX-KID interaction, sequence (Q92793 587-666 limits assumed): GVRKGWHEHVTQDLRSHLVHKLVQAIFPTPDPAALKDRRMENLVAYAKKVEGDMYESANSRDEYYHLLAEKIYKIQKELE

| SMILES | activity in inhibiting KIX-KID interaction (in words) (KIX-KID interaction) | activity in cell-based CREB reporter assay (in words) [1] |
| --- | --- | --- |
| O=c1oc2cc3ccccc3cc2c(=O)n1-c1ccc(Cl)cc1 [Compound 2, 3-(4-Chlorophenyl)-2H-naphtho[2,3-e][1,3]oxazine-2,4-(3H)-dione] | neither of these compounds showed any activity | low or no inhibitory activity |
| O=c1[nH]c2cc3ccccc3cc2c(=O)n1-c1ccc(Cl)cc1 [Compound 3, 3-(4-Chlorophenyl)-benzo[g]quinazoline-2,4-(1H,3H)-dione] | neither of these compounds showed any activity | low or no inhibitory activity |
| Clc1ccc(Nc2noc3cc4ccccc4cc23)cc1 [Compound 4, N-(4-Chlorophenyl)-naphtho[2,3-d]isoxazol-3-amine] | inactive | very weak activity |
| Cn1nc(Nc2ccc(Cl)cc2)c2cc3ccccc3cc21 [Compound 6, N-(4-Chlorophenyl)-1-methyl-1H-benzo[f]indazol-3-amine] |  | inactive |
